Measured values: ChEMBL document CHEMBL3352568, “Synthesis and evaluation of in vitro antimycobacterial activity of novel 1H-benzo[d]imidazole derivatives and analogues” (Eur J Med Chem, 2015)
≈ marks a conversion by molar mass, not a printed value.

Tests used:
[1] = tested on: Mycobacterium tuberculosis; assay: Antimicrobial activity against Mycobacterium tuberculosis Spec. 210 by two-fold serial dilution method; format: functional
Summary of the method: (§1)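 Classical test-tube successive two-fold dilution in Youmans' modification of Proskauer and Beck liquid medium with 10% bovine serum. Inocula from 14-day-old cultures. Compounds dissolved in ethylene glycol (stock 10 mg/mL), diluted in medium to 0.75–100 µg/mL. Incubated at 37 °C. MIC is the lowest concentration inhibiting growth relative to a compound-free control.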

[2] = tested on: Mycobacterium tuberculosis; assay: Antimicrobial activity against Mycobacterium tuberculosis Spec. 192 by two-fold serial dilution method; format: functional; summary of the method: as §1
[3] = tested on: Mycobacterium tuberculosis; assay: Antimicrobial activity against Mycobacterium tuberculosis H37Rv by two-fold serial dilution method; format: functional; summary of the method: as §1
A549 = assay: Cytotoxicity against human A549 cells assessed as growth inhibition after 120 hrs by MTT assay; format: functional, cell-based; conditions: A549, 120 h
Summary of the method: (§2)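 A549 cells were seeded at 4x10^3/well in RPMI1640 with 10% FBS and penicillin/streptomycin and attached overnight. Compounds were added from DMSO stocks at 200-fold concentration, with DMSO-only controls, and cells were exposed continuously for 120 h at 37 °C in 5% CO2. MTT (4 mg/mL in PBS) was added for 4 h, formazan dissolved in DMSO, and A540 read versus untreated cells. IC50 was taken as 50% growth inhibition; at least two independent experiments in duplicate.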

LLC-PK1 = assay: Cytotoxicity against pig LLC-PK1 cells assessed as growth inhibition after 120 hrs by MTT assay; format: cell-based; conditions: Sus scrofa, LLC-PK1, 120 h
Summary of the method: as §2, with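 “LLC-PK1” for “A549”, “1.25x10^4/well” for “4x10^3/well”, “Medium 199” for “RPMI1640”, “3%” for “10%”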

SMILES | MIC [1] | MIC [2] | MIC [3] | IC50 (A549) | IC50 (LLC-PK1)
O=[N+]([O-])c1ccc2[nH]c(CCC3CCCCC3)nc2c1 | 3.1 µg/mL (≈ 11.3 µM) | 3.1 µg/mL (≈ 11.3 µM) | 3.1 µg/mL (≈ 11.3 µM) |  | 
NNC(=O)c1ccncc1 [ISONIAZID] | 25 µg/mL (≈ 182 µM) | 12.5 µg/mL (≈ 91.1 µM) | 12.5 µg/mL (≈ 91.1 µM) |  | 
Cc1ccc2[nH]c(CCCc3ccccc3)nc2c1 | 100 µg/mL (≈ 399 µM) | 6.2 µg/mL (≈ 24.8 µM) | 25 µg/mL (≈ 99.9 µM) |  | 
Clc1cc2nc(CCC3CCCCC3)[nH]c2cc1Cl | 0.75 µg/mL (≈ 2.52 µM) | 0.75 µg/mL (≈ 2.52 µM) | 0.75 µg/mL (≈ 2.52 µM) | 11.1 µM | 9.62 µM
c1ccc(-c2ccnc(-c3nc4ccncc4[nH]3)c2)cc1 | 3.1 µg/mL (≈ 11.4 µM) | 12.5 µg/mL (≈ 45.9 µM) | 12.5 µg/mL (≈ 45.9 µM) |  | 
Brc1ccc2[nH]c(-c3cc(-c4ccccc4)ccn3)nc2c1 | 6.5 µg/mL (≈ 18.6 µM) | 12.5 µg/mL (≈ 35.7 µM) | 12.5 µg/mL (≈ 35.7 µM) |  | 
Fc1ccc2[nH]c(CCCc3ccccc3)nc2c1 | 50 µg/mL (≈ 197 µM) | 50 µg/mL (≈ 197 µM) | 12.5 µg/mL (≈ 49.2 µM) |  | 
Cc1cc2nc(CCC3CCCCC3)[nH]c2cc1C | 0.75 µg/mL (≈ 2.93 µM) | 0.75 µg/mL (≈ 2.93 µM) | 0.75 µg/mL (≈ 2.93 µM) | 11.2 µM | 43.9 µM
Cc1ccc2[nH]c(CCC3CCCCC3)nc2c1 | 1.5 µg/mL (≈ 6.19 µM) | 1.5 µg/mL (≈ 6.19 µM) | 1.5 µg/mL (≈ 6.19 µM) |  | 
c1ccc(-c2ccnc(-c3nc4cccnc4[nH]3)c2)cc1 | 12.5 µg/mL (≈ 45.9 µM) | 12.5 µg/mL (≈ 45.9 µM) | 12.5 µg/mL (≈ 45.9 µM) |  | 
Fc1ccc2[nH]c(-c3cc(-c4ccccc4)ccn3)nc2c1 | 6.2 µg/mL (≈ 21.4 µM) | 12.5 µg/mL (≈ 43.2 µM) | 6.2 µg/mL (≈ 21.4 µM) |  | 
Brc1ccc2[nH]c(CCC3CCCCC3)nc2c1 | 0.75 µg/mL (≈ 2.44 µM) | 0.75 µg/mL (≈ 2.44 µM) | 0.75 µg/mL (≈ 2.44 µM) | 13.4 µM | 32.6 µM
Cc1cc2nc(CCCC3CCCCC3)[nH]c2cc1C | 6.2 µg/mL (≈ 22.9 µM) | 6.2 µg/mL (≈ 22.9 µM) | 25 µg/mL (≈ 92.4 µM) |  | 
Fc1ccc2[nH]c(CCC3CCCCC3)nc2c1 | 3.1 µg/mL (≈ 12.6 µM) | 3.1 µg/mL (≈ 12.6 µM) | 3.1 µg/mL (≈ 12.6 µM) |  | 
Clc1ccc2[nH]c(-c3cc(-c4ccccc4)ccn3)nc2c1 | 6.2 µg/mL (≈ 20.3 µM) | 12.5 µg/mL (≈ 40.9 µM) | 12.5 µg/mL (≈ 40.9 µM) |  | 
O=S(=O)(c1ccccc1)n1c(CCCc2ccccc2)nc2cc(F)ccc21 | 50 µg/mL (≈ 127 µM) | 100 µg/mL (≈ 254 µM) | 100 µg/mL (≈ 254 µM) |  | 
Clc1ccc2[nH]c(CCC3CCCCC3)nc2c1 | 0.75 µg/mL (≈ 2.85 µM) | 0.75 µg/mL (≈ 2.85 µM) | 0.75 µg/mL (≈ 2.85 µM) | 10.9 µM | 17.1 µM
Fc1ccc2[nH]c(CCCC3CCCCC3)nc2c1 | 6.2 µg/mL (≈ 23.8 µM) | 6.2 µg/mL (≈ 23.8 µM) | 6.2 µg/mL (≈ 23.8 µM) |  | 
Clc1cc2nc(CCCc3ccccc3)[nH]c2cc1Cl | 6.2 µg/mL (≈ 20.3 µM) | 6.2 µg/mL (≈ 20.3 µM) | 6.2 µg/mL (≈ 20.3 µM) |  | 
CS(=O)(=O)n1c(CCCc2ccccc2)nc2cc(F)ccc21 | 50 µg/mL (≈ 150 µM) | 50 µg/mL (≈ 150 µM) | 50 µg/mL (≈ 150 µM) |  | 
Clc1cc2nc(CCCC3CCCCC3)[nH]c2cc1Cl | 6.2 µg/mL (≈ 19.9 µM) | 6.2 µg/mL (≈ 19.9 µM) | 12.5 µg/mL (≈ 40.2 µM) |  | 
Cc1ccc2[nH]c(-c3cc(-c4ccccc4)ccn3)nc2c1 | 3.1 µg/mL (≈ 10.9 µM) | 6.2 µg/mL (≈ 21.7 µM) | 3.1 µg/mL (≈ 10.9 µM) |  | 
Cc1cc2nc(CCCc3ccccc3)[nH]c2cc1C | 6.2 µg/mL (≈ 23.5 µM) | 6.2 µg/mL (≈ 23.5 µM) | 6.2 µg/mL (≈ 23.5 µM) |  | 
Cc1cc2nc(-c3cc(-c4ccccc4)ccn3)[nH]c2cc1C | 12.5 µg/mL (≈ 41.8 µM) | 12.5 µg/mL (≈ 41.8 µM) | 25 µg/mL (≈ 83.5 µM) |  | 
CO[C@H]1/C=C/O[C@@]2(C)Oc3c(C)c(O)c4c(O)c(c(/C=N/N5CCN(C)CC5)c(O)c4c3C2=O)NC(=O)/C(C)=C\C=C\[C@H](C)[C@H](O)[C@@H](C)[C@@H](O)[C@@H](C)[C@H](OC(C)=O)[C@@H]1C [RIFAMPIN] | 2.5 µg/mL (≈ 3.04 µM) | 1.2 µg/mL (≈ 1.46 µM) | 1.2 µg/mL (≈ 1.46 µM) |  | 
NC(=O)c1cnccn1 [PYRAZINAMIDE] | > 400 µg/mL | 25 µg/mL (≈ 203 µM) | 25 µg/mL (≈ 203 µM) |  | 
Brc1cnc2[nH]c(-c3cc(-c4ccccc4)ccn3)nc2c1 | 25 µg/mL (≈ 71.2 µM) | 25 µg/mL (≈ 71.2 µM) | 25 µg/mL (≈ 71.2 µM) |  | 
c1ccc(-c2ccnc(-c3nc4ccccc4[nH]3)c2)cc1 | 6.2 µg/mL (≈ 22.9 µM) | 6.2 µg/mL (≈ 22.9 µM) | 12.5 µg/mL (≈ 46.1 µM) |  | 
